Results published in ChEMBL document CHEMBL3414437, “Synthesis of CDDO-amino acid-nitric oxide donor trihybrids as potential antitumor agents against both drug-sensitive and drug-resistant colon cancer” (J Med Chem, 2015).
pIC50: −log10 of the molar value.

Key:
[1] = Antiproliferative activity against human HCT8 cells assessed as inhibition of cell proliferation after 72 hrs by MTT assay; type: functional, cell-based; conditions: HCT-8, 72 h
Outline: (§1)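 Cells (1.0 × 10^4/well) grown overnight in DMEM with 10% FBS. Treated in triplicate with eight concentrations ([…]) of compound from DMSO stock, final DMSO <0.4%, for 72 h. MTT added for the last 4 h, formazan dissolved in DMSO, read at 570 nm. Inhibition = (Acontrol−Atreated)/Acontrol. IC50 given as mean ± SD of three independent experiments.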

[2] = Antiproliferative activity against 5-FU resistant human HCT8 cells assessed as inhibition of cell proliferation after 72 hrs by MTT assay; type: functional, cell-based; conditions: HCT-8, 72 h; outline: as §1
[3] = Antiproliferative activity against human CCD-841-CoN cells assessed as inhibition of cell proliferation after 72 hrs by MTT assay; type: cell-based; outline: as §1
[4] = test system: HCT-8; assay: Induction of apoptosis in human HCT8 cells assessed as viable cells level at 0.25 uM incubated for 24 hrs by FITC-Annexin-V and propidium iodide staining based flow cytometry (reference value: 92%); type: functional
[5] = test system: HCT-8; assay: Induction of apoptosis in human HCT8 cells assessed as early apoptotic cells level at 0.25 uM incubated for 24 hrs by FITC-Annexin-V and propidium iodide staining based flow cytometry (reference value: 1.21%); type: functional
[6] = test system: HCT-8; assay: Induction of apoptosis in human HCT8 cells assessed as late apoptotic cells level at 0.25 uM incubated for 24 hrs by FITC-Annexin-V and propidium iodide staining based flow cytometry (reference value: 4.23%); type: functional
[7] = test system: HCT-8; assay: Induction of apoptosis in human HCT8 cells assessed as necrotic cells level at 0.25 uM incubated for 24 hrs by FITC-Annexin-V and propidium iodide staining based flow cytometry (reference value: 2.58%); type: functional
[8] = test system: HCT-8; assay: Induction of apoptosis in human HCT8 cells assessed as viable cells level at 0.5 uM incubated for 24 hrs by FITC-Annexin-V and propidium iodide staining based flow cytometry (reference value: 92%); type: functional
[9] = test system: HCT-8; assay: Induction of apoptosis in human HCT8 cells assessed as early apoptotic cells level at 0.5 uM incubated for 24 hrs by FITC-Annexin-V and propidium iodide staining based flow cytometry (reference value: 1.21%); type: functional
[10] = test system: HCT-8; assay: Induction of apoptosis in human HCT8 cells assessed as late apoptotic cells level at 0.5 uM incubated for 24 hrs by FITC-Annexin-V and propidium iodide staining based flow cytometry (reference value: 4.23%); type: functional
[11] = test system: HCT-8; assay: Induction of apoptosis in human HCT8 cells assessed as necrotic cells level at 0.5 uM incubated for 24 hrs by FITC-Annexin-V and propidium iodide staining based flow cytometry (reference value: 2.58%); type: functional
[12] = test system: HCT-8; assay: Induction of apoptosis in human HCT8 cells assessed as viable cells level at 1 uM incubated for 24 hrs by FITC-Annexin-V and propidium iodide staining based flow cytometry (reference value: 92%); type: functional
[13] = test system: HCT-8; assay: Induction of apoptosis in human HCT8 cells assessed as early apoptotic cells level at 1 uM incubated for 24 hrs by FITC-Annexin-V and propidium iodide staining based flow cytometry (reference value: 1.21%); type: functional
[14] = test system: HCT-8; assay: Induction of apoptosis in human HCT8 cells assessed as late apoptotic cells level at 1 uM incubated for 24 hrs by FITC-Annexin-V and propidium iodide staining based flow cytometry (reference value: 4.23%); type: functional
[15] = test system: HCT-8; assay: Induction of apoptosis in human HCT8 cells assessed as necrotic cells level at 1 uM incubated for 24 hrs by FITC-Annexin-V and propidium iodide staining based flow cytometry (reference value: 2.58%); type: functional
[16] = test system: HCT-8; assay: Induction of apoptosis in FU-resistant human HCT8 cells assessed as viable cells level at 0.25 uM incubated for 24 hrs by FITC-Annexin-V and propidium iodide staining based flow cytometry (reference value: 90%); type: functional
[17] = test system: HCT-8; assay: Induction of apoptosis in FU-resistant human HCT8 cells assessed as early apoptotic cells level at 0.25 uM incubated for 24 hrs by FITC-Annexin-V and propidium iodide staining based flow cytometry (reference value: 2.07%); type: functional
[18] = test system: HCT-8; assay: Induction of apoptosis in FU-resistant human HCT8 cells assessed as late apoptotic cells level at 0.25 uM incubated for 24 hrs by FITC-Annexin-V and propidium iodide staining based flow cytometry (reference value: 0.95%); type: functional
[19] = test system: HCT-8; assay: Induction of apoptosis in FU-resistant human HCT8 cells assessed as necrotic cells level at 0.25 uM incubated for 24 hrs by FITC-Annexin-V and propidium iodide staining based flow cytometry (reference value: 0.958%); type: functional
[20] = test system: HCT-8; assay: Induction of apoptosis in FU-resistant human HCT8 cells assessed as viable cells level at 0.5 uM incubated for 24 hrs by FITC-Annexin-V and propidium iodide staining based flow cytometry (reference value: 90%); type: functional
[21] = test system: HCT-8; assay: Induction of apoptosis in FU-resistant human HCT8 cells assessed as early apoptotic cells level at 0.5 uM incubated for 24 hrs by FITC-Annexin-V and propidium iodide staining based flow cytometry (reference value: 2.07%); type: functional
[22] = test system: HCT-8; assay: Induction of apoptosis in FU-resistant human HCT8 cells assessed as late apoptotic cells level at 0.5 uM incubated for 24 hrs by FITC-Annexin-V and propidium iodide staining based flow cytometry (reference value: 0.95%); type: functional
[23] = test system: HCT-8; assay: Induction of apoptosis in FU-resistant human HCT8 cells assessed as necrotic cells level at 0.5 uM incubated for 24 hrs by FITC-Annexin-V and propidium iodide staining based flow cytometry (reference value: 0.958%); type: functional
[24] = test system: HCT-8; assay: Induction of apoptosis in FU-resistant human HCT8 cells assessed as viable cells level at 1 uM incubated for 24 hrs by FITC-Annexin-V and propidium iodide staining based flow cytometry (reference value: 90%); type: functional
[25] = test system: HCT-8; assay: Induction of apoptosis in FU-resistant human HCT8 cells assessed as early apoptotic cells level at 1 uM incubated for 24 hrs by FITC-Annexin-V and propidium iodide staining based flow cytometry (reference value: 2.07%); type: functional
[26] = test system: HCT-8; assay: Induction of apoptosis in FU-resistant human HCT8 cells assessed as late apoptotic cells level at 1 uM incubated for 24 hrs by FITC-Annexin-V and propidium iodide staining based flow cytometry (reference value: 0.95%); type: functional
[27] = test system: HCT-8; assay: Induction of apoptosis in FU-resistant human HCT8 cells assessed as necrotic cells level at 1 uM incubated for 24 hrs by FITC-Annexin-V and propidium iodide staining based flow cytometry (reference value: 0.958%); type: functional
[28] = test system: Mus musculus; assay: Toxicity in nude BALB/c mouse xenografted with FU-resistant human HCT8 cells assessed as abnormal size changes in kidney at 17.8 to 35.7 umol/kg administered as via oral gavage daily for 21 days; type: organism-based, HCT-8; conditions: in vivo, 504 h
Outline: (§2)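 Male BALB/c nude mice aged 6-8 weeks, implanted s.c. in the right flank with HCT-8/5-FU cells (2 × 10^6). Once tumors reached 180-200 mm3 (days 9-11), randomized to daily gavage for 21 days in cremophor-EL/DMSO/PBS (1:1:8), 0.2 mL. At the end, liver, kidney, lung and heart checked for size, colour and weight. n = 8 per group.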

[29] = test system: Mus musculus; assay: Toxicity in nude BALB/c mouse xenografted with FU-resistant human HCT8 cells assessed as abnormal size changes in heart at 59.4 umol/kg administered as via oral gavage daily for 21 days; type: organism-based, HCT-8; conditions: in vivo, 504 h; outline: as §2

SMILES	pIC50 [1]	pIC50 [2]	pIC50 [3]	Activity [4]	Activity [5]	Activity [6]	Activity [7]	Activity [8]	Activity [9]	Activity [10]	Activity [11]	Activity [12]	Activity [13]	Activity [14]	Activity [15]	Activity [16]	Activity [17]	Activity [18]	Activity [19]	Activity [20]	also measured
CC1(C)CC[C@]2(C(=O)NCC(=O)OCC#CCOc3no[n+]([O-])c3S(=O)(=O)c3ccccc3)CC[C@]3(C)[C@H](C(=O)C=C4[C@@]5(C)C=C(C#N)C(=O)C(C)(C)[C@@H]5CC[C@]43C)[C@@H]2C1	6.53	6.63	5.89	74%	3.92%	10.3%	2.31%	62.8%	5.34%	24.7%	4.1%	67.1%	9.51%	39%	3.58%	70.8%	5.44%	21.4%	2.53%	49.8%	Activity [21]: 7.59%; Activity [22]: 34.6%; Activity [23]: 7.65%; Activity [24]: 34.3%; Activity [25]: 13.5%; Activity [26]: 44.9%; Activity [27]: 7.36%; Activity [28]: Non-toxic
COC(=O)[C@]12CCC(C)(C)C[C@H]1[C@H]1C(=O)C=C3[C@@]4(C)C=C(C#N)C(=O)C(C)(C)[C@@H]4CC[C@@]3(C)[C@]1(C)CC2 [BARDOXOLONE METHYL]	6.40	6.44	6.50	79.5%	3.78%	14%	2.13%	65.1%	6.8%	18.7%	3.18%	57.5%	9.42%	29.8%	3.31%	71.1%	5.15%	20.5%	3.2%	64.2%	Activity [29]: Non-toxic; Activity [21]: 6.01%; Activity [22]: 28.1%; Activity [23]: 1.73%; Activity [24]: 51.2%; Activity [25]: 10.9%; Activity [26]: 36%; Activity [27]: 1.52%
